Reference: ChEMBL document CHEMBL1140708, “Synthesis and in vivo evaluation of halogenated N,N-dimethyl-2-(2'-amino-4'-hydroxymethylphenylthio)benzylamine derivatives as PET serotonin transporter ligands” (J Med Chem, 2008)

Legend:
Thalamus [1] = test: Drug uptake in cynomolgus monkey thalamus after 55 mins; type: ADME, tissue-based, Macaca fascicularis; details: in vivo
How it was run: (§1)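 Chase microPET scans in the same male cynomolgus monkey after i.v. 11C radiotracer (6.90–18.10 mCi). R,S-citalopram·HBr, 1.5 mg/kg, was given i.v. as a 30 s bolus at 45 min (ratios at 45 and 85 min) or 60 min (ratios at 55 and 115 min) post-tracer. Value is the region-to-cerebellum activity ratio before and after citalopram.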

Pons [2] = test: Drug uptake in cynomolgus monkey pons after 55 mins; type: ADME, tissue-based, Macaca fascicularis; details: in vivo; how it was run: as §1
Caudate [3] = test: Drug uptake in cynomolgus monkey caudate after 85 mins; type: ADME, tissue-based, Macaca fascicularis, Caudate nucleus; details: in vivo
How it was run: (§2)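 Baseline microPET (Concorde P4) scans in one anesthetized adult male cynomolgus monkey (7.50–8.35 kg) after i.v. radiotracer. Attenuation correction used a 68Ge transmission scan; OSEM reconstruction, 3 mm resolution. Value is the region-of-interest to cerebellum activity ratio at 85 min post-injection.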

Caudate [4] = test: Drug uptake in cynomolgus monkey caudate in presence of citalopram after 115 mins; type: ADME, tissue-based, Macaca fascicularis, Caudate nucleus; details: in vivo; how it was run: as §1
Medulla [5] = test: Drug uptake in cynomolgus monkey medulla after 85 mins; type: ADME, tissue-based, Macaca fascicularis, Medulla of organ; details: in vivo; how it was run: as §2
Pons [6] = test: Drug uptake in cynomolgus monkey pons in presence of citalopram after 115 mins; type: ADME, tissue-based, Macaca fascicularis; details: in vivo; how it was run: as §1
Midbrain [7] = test: Drug uptake in cynomolgus monkey midbrain in presence of citalopram after 115 mins; type: ADME, tissue-based, Macaca fascicularis; details: in vivo; how it was run: as §1
Thalamus [8] = test: Drug uptake in cynomolgus monkey thalamus in presence of citalopram after 115 mins; type: ADME, tissue-based, Macaca fascicularis; details: in vivo; how it was run: as §1
Frontal cortex [9] = test: Drug uptake in cynomolgus monkey frontal cortex in presence of citalopram after 115 mins; type: ADME, tissue-based, Macaca fascicularis; details: in vivo; how it was run: as §1
Caudate [10] = test: Drug uptake in cynomolgus monkey caudate after 55 mins; type: ADME, tissue-based, Macaca fascicularis, Caudate nucleus; details: in vivo; how it was run: as §1
Occipital cortex [11] = test: Drug uptake in cynomolgus monkey occipital cortex after 85 mins; type: ADME, tissue-based, Macaca fascicularis; details: in vivo; how it was run: as §2
Occipital cortex [12] = test: Drug uptake in cynomolgus monkey occipital cortex after 55 mins; type: ADME, tissue-based, Macaca fascicularis; details: in vivo; how it was run: as §1
Medulla [13] = test: Drug uptake in cynomolgus monkey medulla in presence of citalopram after 115 mins; type: ADME, tissue-based, Macaca fascicularis, Medulla of organ; details: in vivo; how it was run: as §1
Pons [14] = test: Drug uptake in cynomolgus monkey pons after 85 mins; type: ADME, tissue-based, Macaca fascicularis; details: in vivo; how it was run: as §2
Occipital cortex [15] = test: Drug uptake in cynomolgus monkey occipital cortex in presence of citalopram after 115 mins; type: ADME, tissue-based, Macaca fascicularis; details: in vivo; how it was run: as §1
Frontal cortex [16] = test: Drug uptake in cynomolgus monkey frontal cortex after 85 mins; type: ADME, tissue-based, Macaca fascicularis; details: in vivo; how it was run: as §2
Midbrain [17] = test: Drug uptake in cynomolgus monkey midbrain after 55 mins; type: ADME, tissue-based, Macaca fascicularis; details: in vivo; how it was run: as §1
Medulla [18] = test: Drug uptake in cynomolgus monkey medulla after 55 mins; type: ADME, tissue-based, Macaca fascicularis, Medulla of organ; details: in vivo; how it was run: as §1
Frontal cortex [19] = test: Drug uptake in cynomolgus monkey frontal cortex after 55 mins; type: ADME, tissue-based, Macaca fascicularis; details: in vivo; how it was run: as §1
Midbrain [20] = test: Drug uptake in cynomolgus monkey midbrain after 85 mins; type: ADME, tissue-based, Macaca fascicularis; details: in vivo; how it was run: as §2
Thalamus [21] = test: Drug uptake in cynomolgus monkey thalamus after 85 mins; type: ADME, tissue-based, Macaca fascicularis; details: in vivo; how it was run: as §2
Putamen [22] = test: Drug uptake in cynomolgus monkey putamen in presence of citalopram after 115 mins; type: ADME, tissue-based, Macaca fascicularis; details: in vivo; how it was run: as §1
Putamen [23] = test: Drug uptake in cynomolgus monkey putamen after 55 mins; type: ADME, tissue-based, Macaca fascicularis; details: in vivo; how it was run: as §1
Putamen [24] = test: Drug uptake in cynomolgus monkey putamen after 85 mins; type: ADME, tissue-based, Macaca fascicularis; details: in vivo; how it was run: as §2
[25] = Partition coefficient, log P at pH 7.4; type: physicochemical; details: octanol/water
How it was run: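 Each 11C-labelled radiotracer was partitioned between 1-octanol and 0.02 M phosphate buffer at pH 7.4.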

Homo sapiens [26] = species on record: Homo sapiens; test: Selectivity for human DAT to human SERT
How it was run: (§3)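 Ratio of Ki at hDAT or hNET to Ki at hSERT. Ki values come from competition binding on transfected cell membranes: [125I]RTI-55 (MDCK-hDAT), [3H]nisoxetine (HEK-hNET) or [3H]citalopram (HEK-hSERT); 12 competitor concentrations from 10^-13 to 10^-5 M.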

[27] = biological target: Sodium-dependent serotonin transporter (Homo sapiens, UniProt P31645); test: Displacement of [3H]citalopram from human SERT expressed in HEK293 cells; type: cell-based
How it was run: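 Membranes (30–70 µg protein) from HEK-293 cells stably expressing hSERT, grown in DMEM/10% FBS/Geneticin. Incubated 2 h at room temperature with [3H]citalopram in 53 mM Tris, 126 mM NaCl, 5.3 mM KCl, pH 7.9. Competitor: 12 concentrations, 10^-13 to 10^-5 M, in triplicate. Rapid filtration on GF/B with cold buffer washes; Ki averaged from ≥2 separate assays.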

[28] = biological target: Sodium-dependent noradrenaline transporter (Homo sapiens, UniProt P23975); test: Displacement of [3H]nisoxetine from human NET t expressed in HEK293 cells; type: cell-based
How it was run: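 Membranes (30–70 µg protein) from HEK-293 cells stably expressing hNET. Equilibrium with [3H]nisoxetine for 4 h at 4 °C in 53 mM Tris, 320 mM NaCl, 5.3 mM KCl, pH 7.4 at 4 °C. Competitor: 12 concentrations, 10^-13 to 10^-5 M, in triplicate. Ended by vacuum filtration through PEI-presoaked GF/B filters; Ki averaged from at least two assays, each in duplicate.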

Homo sapiens [29] = species on record: Homo sapiens; test: Selectivity for human NET to human SERT; how it was run: as §3
[30] = biological target: Sodium-dependent dopamine transporter (Homo sapiens, UniProt Q01959); test: Displacement of [125I]RTI-55 from human DAT expressed in MDCK cells; type: cell-based
How it was run: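 MDCK cells stably expressing hDAT, grown to confluency in DMEM with 10% FBS and Geneticin, harvested in PBS/0.53 mM EDTA. Membranes (30–70 µg protein) were incubated 1 h at room temperature with 2.0 nM [125I]RTI-55 in 42 mM sodium phosphate/320 mM sucrose, pH 7.4. Competitor: 12 concentrations, 10^-13 to 10^-5 M, in triplicate. Filtered through PEI-soaked GF/B filters; Ki averaged over ≥2 assays.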

Sequence of Sodium-dependent serotonin transporter (P31645 whole entry): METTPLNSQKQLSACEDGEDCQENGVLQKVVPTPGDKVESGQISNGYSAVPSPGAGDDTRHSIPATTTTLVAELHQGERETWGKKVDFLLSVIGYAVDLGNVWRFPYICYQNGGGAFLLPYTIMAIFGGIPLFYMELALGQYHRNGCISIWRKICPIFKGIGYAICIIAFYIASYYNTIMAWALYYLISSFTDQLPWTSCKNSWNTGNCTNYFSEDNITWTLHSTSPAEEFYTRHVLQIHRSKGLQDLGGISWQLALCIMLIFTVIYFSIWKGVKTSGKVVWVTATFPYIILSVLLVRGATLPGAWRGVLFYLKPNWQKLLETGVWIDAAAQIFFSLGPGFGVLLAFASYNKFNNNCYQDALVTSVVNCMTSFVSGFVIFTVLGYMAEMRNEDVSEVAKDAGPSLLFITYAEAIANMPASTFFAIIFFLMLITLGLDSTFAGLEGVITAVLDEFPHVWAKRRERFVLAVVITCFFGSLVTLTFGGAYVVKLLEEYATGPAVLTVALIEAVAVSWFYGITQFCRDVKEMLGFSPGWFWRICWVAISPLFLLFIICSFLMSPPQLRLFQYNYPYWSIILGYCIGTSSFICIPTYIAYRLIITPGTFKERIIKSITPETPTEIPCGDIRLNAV
Sequence of Sodium-dependent noradrenaline transporter (P23975 whole entry): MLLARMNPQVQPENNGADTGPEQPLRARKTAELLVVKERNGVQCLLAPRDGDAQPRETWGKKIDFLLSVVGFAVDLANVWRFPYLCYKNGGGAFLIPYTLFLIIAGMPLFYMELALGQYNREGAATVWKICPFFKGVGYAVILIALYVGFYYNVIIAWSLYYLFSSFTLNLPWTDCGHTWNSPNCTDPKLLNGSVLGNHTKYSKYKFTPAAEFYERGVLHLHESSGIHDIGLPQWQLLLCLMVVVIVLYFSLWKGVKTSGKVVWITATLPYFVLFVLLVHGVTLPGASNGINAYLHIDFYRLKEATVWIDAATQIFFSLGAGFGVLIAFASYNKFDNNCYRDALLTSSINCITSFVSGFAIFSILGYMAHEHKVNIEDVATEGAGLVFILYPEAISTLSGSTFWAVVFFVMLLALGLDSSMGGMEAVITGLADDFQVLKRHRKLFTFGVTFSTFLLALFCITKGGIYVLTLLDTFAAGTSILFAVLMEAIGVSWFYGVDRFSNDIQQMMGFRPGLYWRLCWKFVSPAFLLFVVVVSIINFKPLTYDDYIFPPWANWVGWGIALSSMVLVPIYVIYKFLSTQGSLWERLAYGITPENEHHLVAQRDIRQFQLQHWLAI
Sequence of Sodium-dependent dopamine transporter (Q01959 whole entry): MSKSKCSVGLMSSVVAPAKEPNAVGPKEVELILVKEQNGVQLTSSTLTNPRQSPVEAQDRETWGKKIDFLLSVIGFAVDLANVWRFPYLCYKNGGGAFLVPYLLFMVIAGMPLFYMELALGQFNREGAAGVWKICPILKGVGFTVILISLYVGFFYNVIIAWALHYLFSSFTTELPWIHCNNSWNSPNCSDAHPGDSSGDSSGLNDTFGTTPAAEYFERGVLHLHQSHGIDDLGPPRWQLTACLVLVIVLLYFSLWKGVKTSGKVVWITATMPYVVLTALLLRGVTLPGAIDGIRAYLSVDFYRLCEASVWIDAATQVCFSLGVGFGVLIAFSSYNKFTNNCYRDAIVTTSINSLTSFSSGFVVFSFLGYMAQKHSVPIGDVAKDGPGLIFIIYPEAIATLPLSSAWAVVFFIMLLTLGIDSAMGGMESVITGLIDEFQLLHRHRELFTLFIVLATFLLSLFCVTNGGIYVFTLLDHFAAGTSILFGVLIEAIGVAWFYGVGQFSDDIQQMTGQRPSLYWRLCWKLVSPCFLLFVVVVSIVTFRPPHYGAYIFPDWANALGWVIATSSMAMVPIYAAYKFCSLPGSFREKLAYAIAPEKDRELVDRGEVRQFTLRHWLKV

| Ratio (Thalamus [1]) | Ratio (Pons [2]) | Ratio (Caudate [3]) | Ratio (Caudate [4]) | Ratio (Medulla [5]) | Ratio (Pons [6]) | Ratio (Midbrain [7]) | Ratio (Thalamus [8]) | Ratio (Frontal cortex [9]) | Ratio (Caudate [10]) | Ratio (Occipital cortex [11]) | Ratio (Occipital cortex [12]) | Ratio (Medulla [13]) | Ratio (Pons [14]) | Ratio (Occipital cortex [15]) | Ratio (Frontal cortex [16]) | Ratio (Midbrain [17]) | Ratio (Medulla [18]) | Ratio (Frontal cortex [19]) | Ratio (Midbrain [20]) | also measured | Compound |
| --- | --- | --- | --- | --- | --- | --- | --- | --- | --- | --- | --- | --- | --- | --- | --- | --- | --- | --- | --- | --- | --- |
| 2 | 1.9 | 1.8 | 1.3 | 2.4 | 1.5 | 1.7 | 1.63 | 1 | 1.8 | 1.2 | 1.2 | 1.6 | 1.65 | 1.1 | 1.09 | 2.4 | 2.5 | 1 | 3 | Ratio (Thalamus [21]): 2.06; Ratio (Putamen [22]): 1.4; Ratio (Putamen [23]): 1.9; Ratio (Putamen [24]): 2.3; logD [25]: 1.82 | CN([11CH3])Cc1cc(I)ccc1Sc1ccc(CO)cc1N |
| 1.8 | 2 | 1.7 | 1 | 2.6 | 1.23 | 1.2 | 1.4 | 1 | 1.4 | 1.34 | 1.35 | 1.1 | 2.8 | 1.1 | 1.06 | 2.4 | 2.3 | 1 | 3.24 | Ratio (Thalamus [21]): 2.3; Ratio (Putamen [22]): 1.2; Ratio (Putamen [23]): 1.6; Ratio (Putamen [24]): 2.4; logD [25]: 2.63 | CN([11CH3])Cc1cc(Br)ccc1Sc1ccc(CO)cc1N |
|  |  |  |  |  |  |  |  |  |  |  |  |  |  |  |  |  |  |  |  | Ratio Ki (Homo sapiens [26]): > 1000; Ki [27]: 1.26 nM; Ki [28]: 618 nM; Ratio Ki (Homo sapiens [29]): 490; Ki [30]: > 2000 nM | CN(C)Cc1cc(F)ccc1Sc1ccc(CO)cc1N |
|  |  |  |  |  |  |  |  |  |  |  |  |  |  |  |  |  |  |  |  | Ratio Ki (Homo sapiens [26]): 762; Ki [27]: 0.29 nM; Ki [28]: 725 nM; Ratio Ki (Homo sapiens [29]): > 2000; Ki [30]: 221 nM | CN(C)Cc1cc(Br)ccc1Sc1ccc(CO)cc1N |
